Measured values from ChEMBL document CHEMBL5674881, “The therapeutic properties of resminostat for hepatocellular carcinoma” (2018).
The source made the active and inactive calls. The calls are words filed in the database; no cut-off is given here.

Tests used:
[1] = tested on: Hep 3B2; assay: Anti-proliferative activity against human Hep3B cells assessed as increase in BAX mRNA level at 80 nM incubated for 24 hrs by qRT-PCR analysis; type: functional, cell-based
[2] = tested on: Hep 3B2; assay: Anti-proliferative activity against human Hep3B cells assessed as reduction in cell viability at 80 nM incubated for 24 hrs in presence of doxorubicin by Fluoro Fire-Blue ProViaTox assay relative to control; type: functional, cell-based
[3] = tested on: Hep 3B2; assay: Anti-proliferative activity against human Hep3B cells assessed as increase in IL-10 mRNA level at 80 nM incubated for 24 hrs in presence of SGBS CM by qRT-PCR analysis; type: functional, cell-based
[4] = tested on: HepG2; assay: Effect on human HepG2 cells assessed as reduction in HDAC1 mRNA level at 80 nM incubated for 24 hrs by qRT-PCR analysis; type: functional, cell-based
Outline: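 HepG2 (EMEM) and Huh7 (DMEM) cells, both with 10% FBS, treated with 30% differentiated-SGBS conditioned medium with or without 80 nM drug. HDAC1 RNA given as fold change versus untreated cells or between treatments (n = 3).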

[5] = tested on: Hep 3B2; assay: Anti-proliferative activity against human Hep3B cells assessed as reduction in cell viability at 80 nM measured after 24 hrs in presence of 17-AAG by Fluoro Fire-Blue ProViaTox assay; details: Hep 3B2, time 24.0 hrs
[6] = tested on: Hep 3B2; assay: Anti-proliferative activity against human Hep3B cells assessed as decrease in TNF-alpha mRNA level at 80 nM incubated for 24 hrs in presence of SGBS CM by qRT-PCR analysis; type: functional, cell-based
[7] = tested on: Hep 3B2; assay: Downregulation of EZH2 expression in human Hep3B cells at 80 nM incubated for 24 hrs in presence of GSK343 by qRT-PCR analysis; type: functional, cell-based
[8] = tested on: Hep 3B2; assay: Anti-proliferative activity against human Hep3B cells assessed as increase in Caspase 8 expression at 80 nM incubated for 24 hrs by qRT-PCR analysis; type: functional, cell-based
[9] = tested on: Hep 3B2; assay: Downregulation of STAT3 mRNA expression in human Hep3B cells at 80 nM incubated for 24 hrs in presence of 17-AAG by qRT-PCR analysis; type: functional, cell-based
Outline: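 Hep3B cells given 80 nM drug, 17-AAG (50 nM) or both for 24 h. STAT3 and a gene panel (BCL-2, HSP90, ZFP64) measured at RNA level. Triplicates, three independent experiments, mean ± SD.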

[10] = tested on: Hep 3B2; assay: Downregulation of BCL2 mRNA expression in human Hep3B cells at 80 nM incubated for 24 hrs in presence of 17-AAG by qRT-PCR analysis; type: functional, cell-based
[11] = tested on: Hep 3B2; assay: Anti-proliferative activity against human Hep3B cells assessed as increase in p27 mRNA expression at 80 nM incubated for 24 hrs in presence of SGBS CM by qRT-PCR analysis; type: functional, cell-based
[12] = tested on: Hep 3B2; assay: Upregulation of BAX expression in human Hep3B cells at 80 nM incubated for 24 hrs by qRT-PCR analysis; type: functional, cell-based
Outline: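 RNA levels of BCL-2, BIM, BAX and BAD measured in Hep3B cells after 24 h with 80 nM drug. Triplicates, three independent experiments, t-test.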

[13] = tested on: Hep 3B2; assay: Effect on human Hep3B cells assessed as reduction in HDAC1 mRNA level at 80 nM incubated for 24 hrs in presence of SGBS CM by qRT-PCR analysis; type: functional, cell-based
Outline: (§1)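 Hep3B cells exposed to 30% conditioned medium from differentiated SGBS adipocytes, with or without 80 nM drug. HDAC1, 2 and 3 RNA given as fold change versus untreated cells or between treatments.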

[14] = tested on: Hep 3B2; assay: Anti-proliferative activity against human Hep3B cells assessed as increase in p21 mRNA expression at 80 nM incubated for 24 hrs in presence of SGBS CM by qRT-PCR analysis; type: functional, cell-based
[15] = tested on: Hep 3B2; assay: Anti-proliferative activity against human Hep3B cells assessed as decrease in leptin mRNA level at 80 nM incubated for 24 hrs in presence of SGBS CM by qRT-PCR analysis; type: functional, cell-based
[16] = tested on: Hep 3B2; assay: Downregulation of ZFP64 mRNA expression in human Hep3B cells at 80 nM incubated for 24 hrs in presence of 17-AAG by qRT-PCR analysis
[17] = tested on: Hep 3B2; assay: Anti-proliferative activity against human Hep3B cells assessed as reduced cell proliferation at 80 nM incubated for 24 hrs by Fluoro Fire-Blue ProViaTox assay; type: functional, cell-based
[18] = tested on: Hep 3B2; assay: Downregulation of HDAC expression in human Hep3B cells at 80 nM incubated for 24 hrs in presence of 17-AAG by qRT-PCR analysis; type: functional, cell-based
[19] = tested on: Hep 3B2; assay: Anti-proliferative activity against human Hep3B cells assessed as reduced cell proliferation at 80 nM incubated for 24 hrs in presence of SGBS CM by Fluoro Fire-Blue ProViaTox assay; type: functional, cell-based
[20] = tested on: Hep 3B2; assay: Downregulation of BCL2 expression in human Hep3B cells at 80 nM incubated for 24 hrs by qRT-PCR analysis; type: functional, cell-based
[21] = tested on: Hep 3B2; assay: Effect on human Hep3B cells assessed as reduction in HDAC2 mRNA level at 80 nM incubated for 24 hrs in presence of SGBS CM by qRT-PCR analysis; type: functional, cell-based; outline: as §1
[22] = tested on: Hep 3B2; assay: Anti-proliferative activity against human Hep3B cells assessed as reduction in cell viability at 80 nM measured after 24 hrs in presence of 17-AAG under SGBS CM treatment by Fluoro Fire-Blue ProViaTox assay relative to control
[23] = tested on: Hep 3B2; assay: Effect on human Hep3B cells assessed as reduction in HDAC3 mRNA level at 80 nM incubated for 24 hrs in presence of SGBS CM by qRT-PCR analysis; type: functional, cell-based; outline: as §1
[24] = tested on: Hep 3B2; assay: Effect on human Hep3B cells assessed as reduction of HDAC global activity at 80 nM incubated for 24 hrs by FluoroFire HDAC Activity Assay Kit relative to control; type: functional; set-up: scale not given: the % may be the effect or the level left
Outline: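 Hep3B cells treated 24 h with 80 nM drug, alone or with 30% SGBS conditioned medium. Lysates made with lysis reagent (15 min, room temperature, shaking), spun, and supernatant used. Preincubated 20 min at 37°C, then Emerald substrate added for 1 h at 37°C. Fluorescence read at Ex 490/Em 525 nm. HeLa nuclear extract as positive control, HeLa extract with trichostatin A as negative control (n = 3).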

[25] = tested on: Hep 3B2; assay: Anti-proliferative activity against human Hep3B cells assessed as increase in cleaved Caspase 3/7 level at 80 nM incubated for 24 hrs in presence of SGBS CM by Tetraplex-Assay Kit analysis; type: functional, cell-based
Outline: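 Hep3B seeded at 20000 cells/well overnight, then treated with 30% differentiated SGBS conditioned medium with or without resminostat 80 nM for 24 h. Tetraplex caspase substrate buffer added during treatment for real-time cleavage read-out: Caspase 3/7 at Ex 535/Em 620 nm, Caspase 8 at Ex 490/Em 525 nm, Caspase 9 at Ex 370/Em 450 nm. Compared with controls or between treatments; n = 3.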

[26] = tested on: Huh-7; assay: Anti-proliferative activity against human Huh-7 cells assessed as reduced cell proliferation at 80 nM incubated for 24 hrs by Fluoro Fire-Blue ProViaTox assay; type: functional, cell-based

CN(C)Cc1ccc(S(=O)(=O)n2ccc(/C=C/C(=O)NO)c2)cc1 [RESMINOSTAT] was tested. Which Activity [1] did it give?
Its Activity is “Active”.

And the Activity [2]?
The Activity was “Active”.

And the Activity [3]?
The Activity was “Active”.

And the Activity [4]?
The Activity was “Active”.

What about the Activity [5] of the same compound?
Its Activity is “Active”.

And the Activity [6]?
Its Activity is “Active”.

What about the Activity [7] of the same compound?
The Activity was “Active”.

What about the Activity [8] of the same compound?
Its Activity is “Active”.

And the Activity [9]?
The Activity was “Active”.

And the Activity [10]?
The Activity was “Active”.

What about the Activity [11] of the same compound?
The Activity was “Active”.

What about the Activity [12] of the same compound?
The Activity was “Active”.

What about the Activity [13] of the same compound?
The Activity was “Active”.

And the Activity [14]?
Its Activity is “Active”.

What about the Activity [15] of the same compound?
Its Activity is “Active”.

What about the Activity [16] of the same compound?
The Activity was “Active”.

What about the Activity [17] of the same compound?
The Activity was “Active”.

What about the Activity [18] of the same compound?
Its Activity is “Active”.

And the Activity [19]?
The Activity was “Active”.

And the Activity [20]?
Its Activity is “Active”.

What about the Activity [21] of the same compound?
The Activity was “Active”.

What about the Activity [22] of the same compound?
Its Activity is 31.47%.

What about the Activity [23] of the same compound?
The Activity was “Active”.

And the Activity [24]?
Its Activity is 62.33%.

What about the Activity [25] of the same compound?
Its Activity is “Active”.

And the Activity [26]?
The Activity was “Active”.
